Measurements reported in paper PMC8010999 (Journal of medicinal chemistry, 2020).
One block for each molecule: values may come before it.

What was measured:
[1] = target: T1, rhMMP-7 (Homo sapiens, UniProt P09237); test: MMP affinity determination; assay type: biochemical; settings: relative to CGA
T1 sequence (P09237 95-267): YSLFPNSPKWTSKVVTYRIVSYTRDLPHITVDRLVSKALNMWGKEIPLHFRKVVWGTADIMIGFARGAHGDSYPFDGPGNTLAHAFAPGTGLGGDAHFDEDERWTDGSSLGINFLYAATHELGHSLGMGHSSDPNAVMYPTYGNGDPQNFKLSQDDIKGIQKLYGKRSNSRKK
Outline: (§1)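 Inhibition constants were derived from the kinetic effect of the test compound on MMP cleavage of the fluorogenic substrate Mca-Lys-Pro-Leu-Gly-Leu-Dpa-Ala-Arg-NH2. Conditions: 50 mM Tris/HCl pH 6.8, 10 mM CaCl2, 25 °C, with 0.2–0.5 nM enzyme. […] Fluorescence was monitored, and Ki was obtained by the Horovitz–Levitzki method.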

[2] = target: MMP-12 (Mus musculus, UniProt P34960); test: 99mTc-AGA-2 binding specificity; settings: co-incubation with 500-fold molar excess, P < 0.001
MMP-12, sequence (P34960 110-473): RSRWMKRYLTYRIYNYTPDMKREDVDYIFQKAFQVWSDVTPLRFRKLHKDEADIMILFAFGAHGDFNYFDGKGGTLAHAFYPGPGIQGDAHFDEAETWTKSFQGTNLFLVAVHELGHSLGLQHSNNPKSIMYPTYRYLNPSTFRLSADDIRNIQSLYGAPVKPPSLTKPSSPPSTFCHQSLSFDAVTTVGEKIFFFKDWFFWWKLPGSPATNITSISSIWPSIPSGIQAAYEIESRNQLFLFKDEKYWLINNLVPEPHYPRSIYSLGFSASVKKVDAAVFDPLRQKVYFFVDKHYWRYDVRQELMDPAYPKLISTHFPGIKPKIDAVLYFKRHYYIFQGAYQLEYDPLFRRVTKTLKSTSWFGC
Outline: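 Tissues came from Apoe−/− mice given angiotensin II (1,000 ng/kg/min) by subcutaneous minipump for 4 weeks. Tracer binding was compared in aneurysmal aorta and in normal-size infrarenal aorta, with or without MMP inhibitors.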

[3] = target: rhMMP-12 (Homo sapiens, UniProt P39900); test: MMP affinity determination; assay type: biochemical
rhMMP-12, sequence (P39900 106-470): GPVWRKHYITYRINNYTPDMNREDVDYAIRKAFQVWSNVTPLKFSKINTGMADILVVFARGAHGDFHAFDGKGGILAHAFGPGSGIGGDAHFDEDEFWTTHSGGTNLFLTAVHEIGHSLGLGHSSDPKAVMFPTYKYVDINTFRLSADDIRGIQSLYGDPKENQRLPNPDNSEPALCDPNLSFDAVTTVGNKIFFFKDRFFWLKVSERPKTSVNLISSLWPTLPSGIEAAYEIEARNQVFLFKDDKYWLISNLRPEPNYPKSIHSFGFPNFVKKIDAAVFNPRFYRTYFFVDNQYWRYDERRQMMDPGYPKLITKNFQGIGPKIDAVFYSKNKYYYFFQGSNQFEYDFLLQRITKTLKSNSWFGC
Outline: as §1

drop in potency for MMP-7 on ring opening from cyclic CGA to acyclic AGA [1]: 10 fold | effect on 99mTc-AGA-2 binding to AAA tissue [2]: significantly reduced | drop in potency for MMP-12 on ring opening from cyclic CGA to acyclic AGA ([3]; relative to CGA): 10 fold
SMILES: CC(C)C[C@H](CC(=O)NO)C(=O)N[C@@H](Cc1ccccc1)C(=O)O [AGA]

selectivity for rhMMP-12 relative to rhMMP-7 ([3]; against rhMMP-7): at least 12 folds
SMILES: CC(C)C[C@H]1C(=O)N[C@H](C(=O)N[C@@H](CCC(=O)O)C(=O)O)Cc2ccc(cc2)OCCC[C@@H]1C(=O)NO [CGA-1]

SMILES: CC(C)C[C@H]1C(=O)N[C@H](C(=O)O)Cc2ccc(cc2)OCCC[C@@H]1C(=O)NO [CGA]
selectivity for rhMMP-12 relative to rhMMP-13 ([3]; against rhMMP-13): 28 folds

effect on 99mTc-AGA-2 binding to AAA tissue [2]: significantly reduced
SMILES: CNC(=O)[C@H](Cc1c[nH]c2ccccc12)NC(=O)[C@@H](CC(=O)NO)CC(C)C [GM6001, reference compound]
